Data: ChEMBL document CHEMBL1138353, “Facile stereospecific synthesis and biological evaluation of (S)- and (R)-2-amino-2-methyl-4-[123I]iodo-3-(E)-butenoic acid for brain tumor imaging with single photon emission computerized tomography” (J Med Chem, 2007)

Columns and labels:
9L [1] = assay: Drug uptake per 10^6 cells in rat 9L cells after 30 mins; format: ADME, cell-based; details: 0.5 h
In short: (§1)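 Cultured rat 9L gliosarcoma cells incubated 30 min with 131I-labelled tracer, with or without A-type inhibitor N-MeAIB or L-type inhibitor BCH. Uptake expressed as percent of initial dose per 1 × 10^6 cells, normalized for dose and cell number. Inhibition compared to control by one-way ANOVA; SD shown.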

9L [2] = assay: Drug uptake per 10^6 cells in rat 9L cells after 30 mins assessed as uptake inhibition in presence of 2-aminobicyclo[2.2.1]-heptane-2-carboxylic acid relative to control; format: ADME, cell-based; design: scale not given: the % may be the effect or the level left; details: 0.5 h; in short: as §1
Blood [3] = assay: Biodistribution in 9L cells bearing Fischer 344 rat blood at 15 to 30 uCi, iv after 30 mins; format: ADME, organism-based; details: in vivo, 0.5 h
In short: (§2)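 Male Fischer 344 rats (125–175 g) bearing intracranial 9L gliosarcoma implants; radioiodinated tracer (123I for S, 131I for R) purified in saline, given intravenously. Tissues harvested at 30, 60 or 120 min, radioactivity expressed as %ID/g (thyroid per organ). Groups: S study 5 rats per time; R study 5 at 30 min, 4 at 60 and 120 min.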

Blood [4] = assay: Biodistribution in 9L cells bearing Fischer 344 rat blood at 15 to 30 uCi, iv after 60 mins; format: ADME, organism-based; details: in vivo, 1 h; in short: as §2
Blood [5] = assay: Biodistribution in 9L cells bearing Fischer 344 rat blood at 15 to 30 uCi, iv after 120 mins; format: ADME, organism-based; details: in vivo, 2 h; in short: as §2
Heart [6] = assay: Biodistribution in 9L cells bearing Fischer 344 rat heart at 15 to 30 uCi, iv after 30 mins; format: ADME, organism-based; details: in vivo, 0.5 h; in short: as §2
Heart [7] = assay: Biodistribution in 9L cells bearing Fischer 344 rat heart at 15 to 30 uCi, iv after 60 mins; format: ADME, organism-based; details: in vivo, 1 h; in short: as §2
Heart [8] = assay: Biodistribution in 9L cells bearing Fischer 344 rat heart at 15 to 30 uCi, iv after 120 mins; format: ADME, organism-based; details: in vivo, 2 h; in short: as §2
Lung [9] = assay: Biodistribution in 9L cells bearing Fischer 344 rat lung at 15 to 30 uCi, iv after 30 mins; format: ADME, organism-based; details: in vivo, 0.5 h; in short: as §2
Lung [10] = assay: Biodistribution in 9L cells bearing Fischer 344 rat lung at 15 to 30 uCi, iv after 60 mins; format: ADME, organism-based; details: in vivo, 1 h; in short: as §2
Lung [11] = assay: Biodistribution in 9L cells bearing Fischer 344 rat lung at 15 to 30 uCi, iv after 120 mins; format: ADME, organism-based; details: in vivo, 2 h; in short: as §2
Liver [12] = assay: Biodistribution in 9L cells bearing Fischer 344 rat liver at 15 to 30 uCi, iv after 30 mins; format: ADME, organism-based; details: in vivo, 0.5 h; in short: as §2
Liver [13] = assay: Biodistribution in 9L cells bearing Fischer 344 rat liver at 15 to 30 uCi, iv after 60 mins; format: ADME, organism-based; details: in vivo, 1 h; in short: as §2
Liver [14] = assay: Biodistribution in 9L cells bearing Fischer 344 rat liver at 15 to 30 uCi, iv after 120 mins; format: ADME, organism-based; details: in vivo, 2 h; in short: as §2
Pancreas [15] = assay: Biodistribution in 9L cells bearing Fischer 344 rat pancreas at 15 to 30 uCi, iv after 30 mins; format: ADME, organism-based; details: in vivo, 0.5 h; in short: as §2
Pancreas [16] = assay: Biodistribution in 9L cells bearing Fischer 344 rat pancreas at 15 to 30 uCi, iv after 60 mins; format: ADME, organism-based; details: in vivo, 1 h; in short: as §2
Pancreas [17] = assay: Biodistribution in 9L cells bearing Fischer 344 rat pancreas at 15 to 30 uCi, iv after 120 mins; format: ADME, organism-based; details: in vivo, 2 h; in short: as §2
Spleen [18] = assay: Biodistribution in 9L cells bearing Fischer 344 rat spleen at 15 to 30 uCi, iv after 30 mins; format: ADME, organism-based; details: in vivo, 0.5 h; in short: as §2
Spleen [19] = assay: Biodistribution in 9L cells bearing Fischer 344 rat spleen at 15 to 30 uCi, iv after 60 mins; format: ADME, organism-based; details: in vivo, 1 h; in short: as §2
Spleen [20] = assay: Biodistribution in 9L cells bearing Fischer 344 rat spleen at 15 to 30 uCi, iv after 120 mins; format: ADME, organism-based; details: in vivo, 2 h; in short: as §2
Kidney [21] = assay: Biodistribution in 9L cells bearing Fischer 344 rat kidney at 15 to 30 uCi, iv after 30 mins; format: ADME, organism-based; details: in vivo, 0.5 h; in short: as §2
Kidney [22] = assay: Biodistribution in 9L cells bearing Fischer 344 rat kidney at 15 to 30 uCi, iv after 60 mins; format: ADME, organism-based; details: in vivo, 1 h; in short: as §2
Kidney [23] = assay: Biodistribution in 9L cells bearing Fischer 344 rat kidney at 15 to 30 uCi, iv after 120 mins; format: ADME, organism-based; details: in vivo, 2 h; in short: as §2
Muscle tissue [24] = assay: Biodistribution in 9L cells bearing Fischer 344 rat muscle at 15 to 30 uCi, iv after 30 mins; format: ADME, organism-based; details: in vivo, 0.5 h; in short: as §2
Muscle tissue [25] = assay: Biodistribution in 9L cells bearing Fischer 344 rat muscle at 15 to 30 uCi, iv after 60 mins; format: ADME, organism-based; details: in vivo, 1 h; in short: as §2
Muscle tissue [26] = assay: Biodistribution in 9L cells bearing Fischer 344 rat muscle at 15 to 30 uCi, iv after 120 mins; format: ADME, organism-based; details: in vivo, 2 h; in short: as §2
Brain [27] = assay: Biodistribution in 9L cells bearing Fischer 344 rat brain at 15 to 30 uCi, iv after 30 mins; format: ADME, organism-based; details: in vivo, 0.5 h; in short: as §2
Brain [28] = assay: Biodistribution in 9L cells bearing Fischer 344 rat brain at 15 to 30 uCi, iv after 60 mins; format: ADME, organism-based; details: in vivo, 1 h; in short: as §2
Brain [29] = assay: Biodistribution in 9L cells bearing Fischer 344 rat brain at 15 to 30 uCi, iv after 120 mins; format: ADME, organism-based; details: in vivo, 2 h; in short: as §2
Rattus norvegicus [30] = assay: Biodistribution in 9L cells bearing Fischer 344 rat tumor at 15 to 30 uCi, iv after 30 mins; format: ADME, organism-based, Neoplasm; details: in vivo, 0.5 h; in short: as §2
Rattus norvegicus [31] = assay: Biodistribution in 9L cells bearing Fischer 344 rat tumor at 15 to 30 uCi, iv after 60 mins; format: ADME, organism-based, Neoplasm; details: in vivo, 1 h; in short: as §2
Rattus norvegicus [32] = assay: Biodistribution in 9L cells bearing Fischer 344 rat tumor at 15 to 30 uCi, iv after 120 mins; format: ADME, organism-based, Neoplasm; details: in vivo, 2 h; in short: as §2
Bone [33] = assay: Biodistribution in 9L cells bearing Fischer 344 rat bone at 15 to 30 uCi, iv after 30 mins; format: ADME, organism-based, Bone element; details: in vivo, 0.5 h; in short: as §2
Bone [34] = assay: Biodistribution in 9L cells bearing Fischer 344 rat bone at 15 to 30 uCi, iv after 60 mins; format: ADME, organism-based, Bone element; details: in vivo, 1 h; in short: as §2
Bone [35] = assay: Biodistribution in 9L cells bearing Fischer 344 rat bone at 15 to 30 uCi, iv after 120 mins; format: ADME, organism-based, Bone element; details: in vivo, 2 h; in short: as §2
Testes [36] = assay: Biodistribution in 9L cells bearing Fischer 344 rat testes at 15 to 30 uCi, iv after 30 mins; format: ADME, organism-based, Testis; details: in vivo, 0.5 h; in short: as §2
Testes [37] = assay: Biodistribution in 9L cells bearing Fischer 344 rat testes at 15 to 30 uCi, iv after 60 mins; format: ADME, organism-based, Testis; details: in vivo, 1 h; in short: as §2
Testes [38] = assay: Biodistribution in 9L cells bearing Fischer 344 rat testes at 15 to 30 uCi, iv after 120 mins; format: ADME, organism-based, Testis; details: in vivo, 2 h; in short: as §2
Thyroid gland [39] = assay: Biodistribution in 9L cells bearing Fischer 344 rat thyroid at 15 to 30 uCi, iv after 30 mins; format: ADME, organism-based; details: in vivo, 0.5 h; in short: as §2
Thyroid gland [40] = assay: Biodistribution in 9L cells bearing Fischer 344 rat thyroid at 15 to 30 uCi, iv after 60 mins; format: ADME, organism-based; details: in vivo, 1 h; in short: as §2
Thyroid gland [41] = assay: Biodistribution in 9L cells bearing Fischer 344 rat thyroid at 15 to 30 uCi, iv after 120 mins; format: ADME, organism-based; details: in vivo, 2 h; in short: as §2
Nucleic Acid [42] = assay: Ratio of drug level in tumor to brain in 9L cells bearing Fischer 344 rat at 15 to 30 uCi, iv after 30 mins; format: ADME, organism-based; details: in vivo, 0.5 h
In short: (§3)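 Intracranial 9L gliosarcoma in male Fischer 344 rats (125–175 g). The 123I-labelled (S) or 131I-labelled (R) tracer was given iv in saline. Tumor and normal brain %ID/g were measured at 30, 60 or 120 min, and the ratio was taken from these. Groups were 5 per time for S, and 5/4/4 for R.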

Nucleic Acid [43] = assay: Ratio of drug level in tumor to brain in 9L cells bearing Fischer 344 rat at 15 to 30 uCi, iv after 60 mins; format: ADME, organism-based; details: in vivo, 1 h; in short: as §3
Nucleic Acid [44] = assay: Ratio of drug level in tumor to brain in 9L cells bearing Fischer 344 rat at 15 to 30 uCi, iv after 120 mins; format: ADME, organism-based; details: in vivo, 2 h; in short: as §3

Drug uptake (9L [1]): 0.07 %ID | Activity (9L [2]): 57% | Drug uptake (Blood [3]): 0.22 % ID/g | Drug uptake (Blood [4]): 0.69 % ID/g | Drug uptake (Blood [5]): 0.56 % ID/g | Drug uptake (Heart [6]): 0.19 % ID/g | Drug uptake (Heart [7]): 0.43 % ID/g | Drug uptake (Heart [8]): 0.34 % ID/g | Drug uptake (Lung [9]): 0.27 % ID/g | Drug uptake (Lung [10]): 0.65 % ID/g | Drug uptake (Lung [11]): 0.45 % ID/g | Drug uptake (Liver [12]): 0.31 % ID/g | Drug uptake (Liver [13]): 0.6 % ID/g | Drug uptake (Liver [14]): 0.37 % ID/g | Drug uptake (Pancreas [15]): 1.21 % ID/g | Drug uptake (Pancreas [16]): 1.86 % ID/g | Drug uptake (Pancreas [17]): 0.78 % ID/g | Drug uptake (Spleen [18]): 0.3 % ID/g | Drug uptake (Spleen [19]): 0.5 % ID/g | Drug uptake (Spleen [20]): 0.31 % ID/g | Drug uptake (Kidney [21]): 2.91 % ID/g | Drug uptake (Kidney [22]): 3.43 % ID/g | Drug uptake (Kidney [23]): 1.76 % ID/g | Drug uptake (Muscle tissue [24]): 0.26 % ID/g | Drug uptake (Muscle tissue [25]): 0.4 % ID/g | Drug uptake (Muscle tissue [26]): 0.26 % ID/g | Drug uptake (Brain [27]): 0.018 % ID/g | Drug uptake (Brain [28]): 0.066 % ID/g | Drug uptake (Brain [29]): 0.051 % ID/g | Drug uptake (Rattus norvegicus [30]): 0.19 % ID/g | Drug uptake (Rattus norvegicus [31]): 0.51 % ID/g | Drug uptake (Rattus norvegicus [32]): 0.39 % ID/g | Drug uptake (Bone [33]): 0.13 % ID/g | Drug uptake (Bone [34]): 0.34 % ID/g | Drug uptake (Bone [35]): 0.26 % ID/g | Drug uptake (Testes [36]): 0.09 % ID/g | Drug uptake (Testes [37]): 0.26 % ID/g | Drug uptake (Testes [38]): 0.23 % ID/g | Drug uptake (Thyroid gland [39]): 0.08 %ID/organ | Drug uptake (Thyroid gland [40]): 0.25 %ID/organ | Drug uptake (Thyroid gland [41]): 0.36 %ID/organ | Ratio (Nucleic Acid [42]): 10 | Ratio (Nucleic Acid [43]): 7.7 | Ratio (Nucleic Acid [44]): 7.6
Structure (SMILES): C[C@@](N)(/C=C/[131I])C(=O)O
